Assay outcomes as filed in PubChem BioAssay.
Scp-1 inhibitor = Scp-1 (human) phosphatase inhibition; 0.88% of 340,000 active; Recombinant Scp1, phosphopeptide, malachite green phosphate absorbance; Q9GZU7; inhibition, % at 20 µM;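 active = inhibition above about 50% at 20 µM, limit read from the data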
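Test system: SCP-1 catalytic domain; Buffer or medium: Acidic Tris acetate buffer with magnesium and detergent; Also added: Phosphorylated 17-residue peptide substrate; Compound: single 20 µM dose, 1% DMSO; Schedule: enzyme reaction 45 min at room temperature, colour 5 min, stabilisation 30 min; Signal: Phosphate-binding colour reagent, absorbance read at 630 nm.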
SUMO1 PPI mod = SUMO1-SIM interaction modulation. AID 602429. inhibition, % at 20 µM. P63165. 0.33% of 360,000 active. SUMO1 binding to a labelled peptide, TR-FRET, 1 h; in the data active = inhibition above about 37%
Target sequence (P63165 whole entry, looked up): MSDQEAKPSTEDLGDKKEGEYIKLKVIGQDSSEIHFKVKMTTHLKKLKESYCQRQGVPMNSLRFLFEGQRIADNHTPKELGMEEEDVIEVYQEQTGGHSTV
STEP block = blocks human striatal-enriched tyrosine phosphatase | recombinant STEP, OMFP fluorogenic substrate, fluorescence | 0.25% of 360,000 active | inhibition, % at 20 µM | AID 588621 | P54829;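 active = inhibition at 20 µM, scaled per plate between control wells, above about 37%, limit read from the data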
Target sequence (P54829 whole entry, looked up): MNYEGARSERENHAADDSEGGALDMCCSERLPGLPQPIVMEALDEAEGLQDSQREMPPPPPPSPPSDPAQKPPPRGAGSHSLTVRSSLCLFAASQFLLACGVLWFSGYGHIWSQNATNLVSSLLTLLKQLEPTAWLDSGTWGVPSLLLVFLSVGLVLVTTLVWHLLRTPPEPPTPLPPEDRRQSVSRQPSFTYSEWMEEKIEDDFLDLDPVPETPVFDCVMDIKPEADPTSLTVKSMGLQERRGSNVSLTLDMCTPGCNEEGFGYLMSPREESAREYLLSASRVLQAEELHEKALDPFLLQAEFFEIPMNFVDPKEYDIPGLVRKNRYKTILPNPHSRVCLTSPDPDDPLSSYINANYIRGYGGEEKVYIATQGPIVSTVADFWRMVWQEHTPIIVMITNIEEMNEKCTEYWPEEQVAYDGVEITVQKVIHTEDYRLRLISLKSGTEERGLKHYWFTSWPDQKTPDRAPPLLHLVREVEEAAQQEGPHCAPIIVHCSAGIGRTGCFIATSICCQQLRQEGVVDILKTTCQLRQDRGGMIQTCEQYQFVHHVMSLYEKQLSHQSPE
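material = STEP tyrosine phosphatase | reagent = fluorogenic phosphatase substrate OMFP at 25 µM final | doses = single compound dose of 20 µM, 1% DMSO final | schedule = 20 min reaction, room temperature, in the dark | measured by = fluorescence, 480/540 nm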
DNMT1 inh = blocks human DNA methyltransferase DNMT1 | P26358 | inhibition (reported as % activation of signal), % at 10 µM | AID 588458 | DNMT1 molecular beacon, Hinp1I cleavage, fluorescence | 0.83% of 360,000 active; in the data active = inhibition above about 50%
LMPTP block = LMPTP (human) inhibition. P24666. recombinant LMPTP-A, OMFP fluorogenic substrate, fluorescence intensity. inhibition, % at 20 µM. 0.22% of 360,000 active. AID 651560;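 active = compounds that cut the enzyme signal by at least half of the control window in the single-dose screen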
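test system = LMPTP-A | amount = 0.625 nM LMPTP-A final | reagent = fluorogenic phosphatase substrate OMFP at 400 µM final | incubation = 50 min at room temperature | benchmarks = no-enzyme low control, uninhibited high control | medium = Bis-Tris pH 6.0, DTT, detergent | signal = fluorescence intensity of OMFP turnover product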
Of the large screens only hits and unclear results are named; the others gave an inactive call. Sampled rows, rich in hits. Any-hit rate of the full collection: about 1.7%.

Cc1c(-c2ccc(Cl)cc2)oc(=O)c2c(N)n(-c3ccccc3)nc12	DNMT1 inh 54.1
Cc1ccc2nc(SCC(=O)NCc3ccccc3Cl)nc(=O)n2c1	none
CC[n+]1c(/C=C/c2c[nH]c3ccccc23)ccc2cc(C)ccc21	Scp-1 inhibitor 68 (no result: SUMO1 PPI mod, STEP block, DNMT1 inh, LMPTP block)
Brc1ccc(-c2nnc(-c3ccc4c(c3)OCO4)o2)o1	none
O=C(CSc1ccc(-c2ccncc2)nn1)c1ccc(Cl)cc1	SUMO1 PPI mod 51
O=[N+]([O-])c1ccc(Nc2ccccc2)c2nonc12	none
COCCN=c1scc(-c2ccco2)n1/N=C/c1ccc(O)c(O)c1O	Scp-1 inhibitor 89, DNMT1 inh 70, LMPTP block 73
COc1cc(/C=C2\C(=O)N(c3ccc(S(N)(=O)=O)cc3)N=C2C)ccc1OC(=O)c1ccco1	SUMO1 PPI mod 44.8
Cc1cccc(NCc2ccc(N(C)C)cc2)n1	DNMT1 inh 60
O=c1oc2ccccc2cc1-c1nc2c(s1)CCc1ccccc1-2	none
O=C(CN1CCN(S(=O)(=O)c2ccc(Br)cc2)CC1)c1ccc(O)c(O)c1	LMPTP block 59
CN(C(=S)NC(=O)c1ccc(F)cc1)C1CCCCC1	none
CCCOc1ccc(-c2nn(-c3ccccc3)cc2/C=C2\SC(N)=NC2=O)cc1	DNMT1 inh 55
O=C(Cc1ccc(Cl)cc1)Nc1ccc(Br)cc1	none
CCOC(=O)c1ccc(NC(=O)C2CC(O)CN2S(=O)(=O)c2ccc(C)cc2)cc1 (stereo unspecified)	SUMO1 PPI mod 42
O=C(COC(=O)Cc1c(Cl)cccc1Cl)Nc1ccc2[nH]c(=O)[nH]c2c1	SUMO1 PPI mod 55
CCOC(=O)c1ccc(NC(=O)CSc2nnc(-c3cccs3)n2CC)cc1	none
Cc1cc(C(=O)COC(=O)c2cc(O)c3ccccc3c2O)c(C)n1CC1CCCO1 (stereo unspecified)	Scp-1 inhibitor 73.5
C=CCN(CC=C)Cc1c(O)ccc2c1oc(=O)c1ccccc12	Scp-1 inhibitor 55.7, DNMT1 inh 54.8
CC(=O)c1c(C)[nH]c(C(=O)Nc2cccc3ccccc23)c1C	none
Cc1cccc(NC(=O)CNC(=O)Cn2ncc(Cl)c(Cl)c2=O)c1C	Scp-1 inhibitor 93, DNMT1 inh 83
CCn1c(C)[n+](CCOC(C)=O)c2cc(Cl)c(Cl)cc21	none
O=C1C=C(Nc2ccccc2C(=O)O)c2ccccc2C1=O	DNMT1 inh 55
O=c1oc(-c2ccc(O)c(O)c2)cc2cccc(O)c12	none
CCOc1ccccc1OCCOCCOc1c(Cl)cccc1Cl	none
CCC(C)[C@H](N)c1cn([C@@H](CCCCN)C(=O)N2CCNCC2)nn1 (stereo partly specified)	none
O=C(NCc1ccco1)c1ccc(CS(=O)(=O)c2cccc(C(F)(F)F)c2)o1	SUMO1 PPI mod 55.0
C/C(=N\NC(=O)c1ccc(-n2cnnn2)cc1)c1ccc(Cl)cc1	none
Oc1ccc(C[C@@H]2CNC(=S)N2CCc2cc(C(F)(F)F)cc(C(F)(F)F)c2)cc1	none
CN(Cc1ccccc1)C(=O)c1[nH]cnc1C(=O)Nc1ccon1	none
CN(C)c1ncc(C2=C(Cl)C(=O)C(N3CCCC3)=C(Cl)C2=O)s1	DNMT1 inh 69
COC(=O)[C@@]12C[C@@H](CC(=O)NCC3CCCCC3)C(=O)N(Cc3ccccc3)C1=CCC(C)(C)C2	none (no result: Scp-1 inhibitor, STEP block, DNMT1 inh)
COc1ccccc1-c1c(C#N)c(N)nc2c1CCc1ccccc1-2	SUMO1 PPI mod 36
COc1ccc(Cc2c(C(C)(C)C)nc3ccc(Cl)cn23)c(C)c1	DNMT1 inh 103.7 (no result: Scp-1 inhibitor)
Cc1ccc(S(=O)(=O)N2[C@@H](c3ccc(Cl)cc3)C(C(=O)O)=C[C@H]2C(C)(C)C)cc1	none
O=c1c2ccccc2sn1-c1nccs1	Scp-1 inhibitor 96
CCOC(=O)NC(NC(=O)OCC)C(=O)c1ccc(F)cc1	Scp-1 inhibitor 102
CCn1c(SCC(=O)N/N=C/C=C/c2ccco2)nnc1-c1ccccc1	none
NS(=O)(=O)c1ccc(CCNC(=O)COC(=O)/C=C/c2cc(Br)ccc2F)cc1	none
CCCc1nn2c(=O)cc(COc3ccc(NC(=O)c4ccco4)cc3)nc2s1	SUMO1 PPI mod 66
O=C(COC(=O)Cc1ccc(Cl)c(Cl)c1)NCc1ccco1	none
CC(NC(=O)c1ccccc1Cl)C(=O)N1CCN(Cc2ccc3c(c2)OCO3)CC1 (stereo unspecified)	none
C=CCN=c1scc(-c2ccco2)n1/N=C/c1ccc(O)c(O)c1O	none
O=C(C1=C[C@H](c2coc3ccccc3c2=O)C[C@H](OCCCCO)O1)N1CCN(Cc2ccc3c(c2)OCO3)CC1	none
O=C(COc1ccccc1-c1ccccc1)NCc1ccco1	none
COc1ccccc1C(=O)Nc1nc2cc3c(cc2s1)OCCO3	none
Cc1ccc(Cl)cc1Nc1nc(-c2sc(NC(=O)c3ccco3)nc2C)cs1	none
O=C(N/N=C/c1cccnc1)C1CC1(c1ccccc1)c1ccccc1 (stereo unspecified)	none
COc1cc(/C=N/N2CCN(Cc3ccccc3)CC2)cc(OC)c1OC(C)=O	none
COc1ccccc1N1CCN(C(c2cc3cc(C)ccc3[nH]c2=O)c2nnnn2C2CCCC2)CC1 (stereo unspecified)	SUMO1 PPI mod 44.6
COc1ccccc1Cc1c(-c2ccc(Cl)cc2)nc2ccc(Br)cn12	none (no result: Scp-1 inhibitor)
Cc1ccccc1CN1C(=O)C(C)Sc2ccc(-c3ccco3)cc21 (stereo unspecified)	DNMT1 inh 58.0 (no result: Scp-1 inhibitor)
O=C(Nc1ccccc1)c1cc(C2CCCCN2S(=O)(=O)c2ccc(F)cc2F)on1 (stereo unspecified)	none (no result: Scp-1 inhibitor)
CC(C)(C)c1cc(/C=N/NC(=O)C[n+]2ccccc2)cc(C(C)(C)C)c1O	none
Cc1sc2ncn(CC(=O)NCc3ccco3)c(=O)c2c1-c1ccc(F)cc1	none
CCN(CC)CCCN=C1N[C@@H](c2cccc(F)c2)C(C(=O)OC)=C(C)N1Cc1ccccc1	Scp-1 inhibitor 103
COc1cc(C(=O)C(=O)c2ccc(OC)c(OC)c2)ccc1O	SUMO1 PPI mod 38.2
O=Nc1c(-c2c(O)[nH]c3cc(Br)ccc23)[nH]c2ccccc12	SUMO1 PPI mod 44
COc1ccc(NC(=O)C(=O)N/N=C\c2ccc(CNC(=O)C(=O)Nc3ccc(C)c(C)c3)o2)c(OC)c1	Scp-1 inhibitor 68 (no result: SUMO1 PPI mod, STEP block, DNMT1 inh, LMPTP block)
O=C(NCc1n[nH]c(=S)n1-c1ccc(Cl)c(Cl)c1)c1ccco1	none
Cc1[nH]nc2c1C(c1ccc(-c3ccc(Cl)cc3)o1)C(C#N)=C(N)O2 (stereo unspecified)	SUMO1 PPI mod 64
Cc1ccc(N/C=C/C(=O)c2cccs2)cc1	none
O=C(Nc1ncc(Cc2ccc(SC(F)F)cc2)s1)c1ccc(OC(F)F)cc1	none
CCCOc1ccc(F)cc1-c1cc(C(=O)NCc2cc(C(F)(F)F)cc(C(F)(F)F)c2)[nH]n1	none (no result: Scp-1 inhibitor)
